Calls of active or inactive are those of the source. The rule behind the calls is not given here.
Tests used:
Lipid bilayer [1] = assay: Binding affinity to Me-16-DSA labelled 1,2-dimyristoyl-sn-glycero-3-phosphocholine bilayer containing assessed as change in membrane fluidity by electron paramagnetic resonance spectroscopy
Method in brief: (§1)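 DMPC membranes carrying a spin label, either pure or with terpenoid at 15 mol % (Me-5-DSA also over a concentration series). Samples held in hematocrit tubes and equilibrated 10 min at 35 °C. X-band spectra (~9.4 GHz, ~2 mW, 100 kHz modulation, 1 G amplitude), usually five scans summed. Order parameter from hyperfine splittings. Rotational correlation times from central-line width and line heights as a fluidity measure.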

Lipid bilayer [2] = assay: Binding affinity to 5-DSA labelled 1,2-dimyristoyl-sn-glycero-3-phosphocholine bilayer containing assessed as change in membrane fluidity by electron paramagnetic resonance spectroscopy; method in brief: as §1
Lipid bilayer [3] = assay: Binding affinity to 1,2-dimyristoyl-sn-glycero-3-phosphocholine bilayer assessed as decrease in main phase transition temperature at high concentration by differential scanning calorimetry (reference value: 24.4 deg C); type: physicochemical
Method in brief: (§2)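 Differential scanning calorimetry on 15 mM multilamellar DMPC vesicles in 50 mM sodium phosphate (ionic strength 154 mM with NaCl, pH 7.5). Terpenoid added in MeOH (below 10 μL); the x = 0 control received 10 μL MeOH. Terpenoid mole fraction varied from 0 to 0.15. Main-transition Tm, pretransition temperature and transition enthalpy were read from the thermograms.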

Lipid bilayer [4] = assay: Binding affinity to 1,2-dimyristoyl-sn-glycero-3-phosphocholine bilayer assessed as increase in pre-transition temperature at low concentration by differential scanning calorimetry (reference value: 12.7 deg C); type: physicochemical; method in brief: as §2
[5] = 1,2-dimyristoyl-sn-glycero-3-phosphocholine bilayer-water partition coefficient, K of the compound at 300 uM by isothermal titration calorimetry at 35 deg C; type: physicochemical; settings: DMPC vesicles/water
Method in brief: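 DMPC vesicles hydrated in 50 mM sodium phosphate (ionic strength 154 mM with NaCl, pH 7.5), extruded at 35 °C through 100 nm filters. Lipid suspension (1–20 mM) injected in small aliquots into ~300 μM terpenoid in the ITC cell (1.409 mL). Integrated heats per injection fitted with a dilution-heat term to give K and ΔH. ΔG0 = −RTln(55.5K). ΔCP from linear regression of ΔH versus temperature.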

Lipid bilayer [6] = assay: Binding affinity to CSL labelled 1,2-dimyristoyl-sn-glycero-3-phosphocholine bilayer containing assessed as change in membrane fluidity by electron paramagnetic resonance spectroscopy; method in brief: as §1
Lipid bilayer [7] = assay: Binding affinity to Me-5-DSA labelled 1,2-dimyristoyl-sn-glycero-3-phosphocholine bilayer containing assessed as change in membrane fluidity by electron paramagnetic resonance spectroscopy; method in brief: as §1
Lipid bilayer [8] = assay: Binding affinity to 1,2-dimyristoyl-sn-glycero-3-phosphocholine bilayer assessed as change in main phase transition temperature at low concentration by differential scanning calorimetry; type: physicochemical; method in brief: as §2

| Activity (Lipid bilayer [1]) | Activity (Lipid bilayer [2]) | T (Lipid bilayer [3]) | T (Lipid bilayer [4]) | Ko [5] | Activity (Lipid bilayer [6]) | Activity (Lipid bilayer [7]) | Activity (Lipid bilayer [8]) | Activity [5] | SMILES |
| --- | --- | --- | --- | --- | --- | --- | --- | --- | --- |
| inactive | inactive | 16.3 °C | 14.5 °C | 10900 M⁻¹ | inactive | inactive | Not Active | – | C=C(C)[C@H]1CC=C(C)CC1 [D-LIMONENE] |
| – | – | – | – | – | – | – | – | Not Active | C=C(C)[C@@H]1CC=C(C(=O)O)CC1 [PERILLIC ACID] |
| inactive | inactive | 19.4 °C | – | 305 M⁻¹ | inactive | inactive | Not Active | – | C=C(C)[C@@H]1CC=C(CO)CC1 [PERILLYL ALCOHOL] |

| SMILES | Activity (Lipid bilayer [1]) | Activity (Lipid bilayer [2]) | T (Lipid bilayer [3]) | T (Lipid bilayer [4]) | Ko [5] | Activity (Lipid bilayer [6]) | Activity (Lipid bilayer [7]) | Activity (Lipid bilayer [8]) | Activity [5] |
| --- | --- | --- | --- | --- | --- | --- | --- | --- | --- |
| C=C(C)C1CC=C(C=O)CC1 (stereo not drawn) [PERILLALDEHYDE] | inactive | inactive | 19.4 °C | – | 215 M⁻¹ | inactive | inactive | Not Active | – |

Reference: ChEMBL document CHEMBL2010686, “Influence of the active compounds of Perilla frutescens leaves on lipid membranes” (J Nat Prod, 2012)
